From ChEMBL document CHEMBL4043276, “Design, synthesis and biological evaluation of 2-acetyl-5-O-(amino-alkyl)phenol derivatives as multifunctional agents for the treatment of Alzheimer's disease” (Bioorg Med Chem Lett, 2017) come the findings set out here.

Each structure is given as a SMILES string. Active and inactive are the calls of the source. No cut-off for these calls is given here.

Series [1] in a line: Metal chelating activity assessed as mole fraction of compound required to show 1:1 stoichiometry for Cu2+-compound complex at 37.5 uM after 30 mins by UV-Visible spectrophotometric method.
Series [2] can be described thus: Metal chelating activity assessed as compound-Fe2+ complex formation at 37.5 uM after 30 mins by UV-Visible spectrophotometric method.
Series [3] is described as follows: Selectivity index, ratio of IC50 for equine serum BuChE to IC50 for electric eel AChE. A digest of the protocol:
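IC50 values for E. electricus AChE and equine serum BuChE came from a modified Ellman assay, each the mean of three independent experiments run in triplicate. The selectivity index is the ratio of the two IC50 values.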

Series [4] relates to PC-12. Put plainly: Protection against H2O2-induced cell injury in rat PC12 cells assessed as cell viability preincubated for 2 hrs followed by H2O2 addition measured after 24 hrs by MTT assay. It is filed as functional, cell-based. The gist of the method: (§1)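 PC12 cells were injured with 100 μM H2O2. Viability was measured by MTT reduction and compared with untreated control and with the H2O2-only group.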

Series [5] has as its system PC-12. Put plainly: Protection against H2O2-induced cell injury in rat PC12 cells assessed as cell viability at 10 uM preincubated for 2 hrs followed by H2O2 addition measured after 24 hrs by MTT assay (reference value: 46.5%). The format is functional. The following applies: read-out: Activity. A digest of the protocol: as §1
For orientation: Formazan colour is commonly taken as a measure of viable cells.

Series [6] is described as follows: Effective permeability of the compound by PAMPA. It is filed as physicochemical. Conditions: read-out: Peff. On the technique in general: PAMPA measures passive passage across an artificial lipid membrane.
Another series addresses Acetylcholinesterase (Electrophorus electricus, UniProt O42275). The experiment in a line: Inhibition of electric eel AChE using acetylthiocholine as substrate incubated for 15 mins by Ellman's method.
Series [7] is described as follows: Antioxidant activity assessed as trolox equivalent of […]-induced radical scavenging activity measured every minute for 90 mins by ORAC fluorescein assay. It is filed as functional. A digest of the protocol: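 Measured by the ORAC-FL fluorescein method. Values are given as μM Trolox equivalent per μM of test compound.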
Series [8] concerns the target T1, Amine oxidase [flavin-containing] A (Homo sapiens, UniProt P21397).
T1 sequence (P21397 whole entry): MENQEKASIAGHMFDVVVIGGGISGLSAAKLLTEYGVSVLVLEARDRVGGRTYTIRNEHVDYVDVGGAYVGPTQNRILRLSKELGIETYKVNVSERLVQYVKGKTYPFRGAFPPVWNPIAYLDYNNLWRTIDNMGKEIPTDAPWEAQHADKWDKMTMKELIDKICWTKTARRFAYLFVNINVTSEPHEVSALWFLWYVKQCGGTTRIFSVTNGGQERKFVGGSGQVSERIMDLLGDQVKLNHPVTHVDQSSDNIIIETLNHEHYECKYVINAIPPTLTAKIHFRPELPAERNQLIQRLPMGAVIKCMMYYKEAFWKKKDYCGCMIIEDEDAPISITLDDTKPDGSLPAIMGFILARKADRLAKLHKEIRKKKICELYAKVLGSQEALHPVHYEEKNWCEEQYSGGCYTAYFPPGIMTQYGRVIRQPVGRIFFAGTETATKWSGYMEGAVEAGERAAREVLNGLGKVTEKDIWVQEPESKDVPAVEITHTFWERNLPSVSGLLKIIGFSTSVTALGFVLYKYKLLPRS
Put plainly: Inhibition of recombinant human MAO-A at 10 uM using kynuramine as substrate after 30 mins by fluorescence method relative to control. Conditions: 0.5 h.

Another series addresses Cholinesterase (Equus caballus, UniProt P81908). It is filed as ADME.
Series [9] can be described thus: Metal chelating activity assessed as compound-Zn2+ complex formation at 37.5 uM after 30 mins by UV-Visible spectrophotometric method.
The nature of series [10]: Metal chelating activity assessed as compound-Cu2+ complex formation by measuring red shift at 37.5 uM after 30 mins by UV-Visible spectrophotometric method.
For series [11], the system named is PC-12. Put plainly: Protection against H2O2-induced cell injury in rat PC12 cells assessed as cell viability at 1 uM preincubated for 2 hrs followed by H2O2 addition measured after 24 hrs by MTT assay (reference value: 46.5%). The following applies: read-out: Activity. It is filed as functional. The gist of the method: as §1
For series [12], the target named is Acetylcholinesterase (Electrophorus electricus) (UniProt O42275). The following applies: 0.5 to 2 uM.
A short description of series [13]: Metal chelating activity assessed as compound-Al3+ complex formation at 37.5 uM after 30 mins by UV-Visible spectrophotometric method.
Series [14] addresses T2, Amine oxidase [flavin-containing] B (Homo sapiens, UniProt P27338).
T2 sequence (P27338 whole entry): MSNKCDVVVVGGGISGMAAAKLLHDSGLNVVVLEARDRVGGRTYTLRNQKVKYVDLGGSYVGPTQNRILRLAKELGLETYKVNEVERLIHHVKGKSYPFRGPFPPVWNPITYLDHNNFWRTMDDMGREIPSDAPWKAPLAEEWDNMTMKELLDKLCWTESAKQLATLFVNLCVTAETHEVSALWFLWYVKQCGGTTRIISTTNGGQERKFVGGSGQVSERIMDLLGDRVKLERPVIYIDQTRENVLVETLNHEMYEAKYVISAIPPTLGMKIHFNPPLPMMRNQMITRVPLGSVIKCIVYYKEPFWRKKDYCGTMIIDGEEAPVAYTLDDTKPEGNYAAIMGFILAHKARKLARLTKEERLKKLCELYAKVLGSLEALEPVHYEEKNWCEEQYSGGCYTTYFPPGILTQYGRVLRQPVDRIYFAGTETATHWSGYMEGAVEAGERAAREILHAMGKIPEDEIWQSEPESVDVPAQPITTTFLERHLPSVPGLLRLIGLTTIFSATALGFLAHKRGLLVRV

Cholinesterase, sequence (P81908 whole entry): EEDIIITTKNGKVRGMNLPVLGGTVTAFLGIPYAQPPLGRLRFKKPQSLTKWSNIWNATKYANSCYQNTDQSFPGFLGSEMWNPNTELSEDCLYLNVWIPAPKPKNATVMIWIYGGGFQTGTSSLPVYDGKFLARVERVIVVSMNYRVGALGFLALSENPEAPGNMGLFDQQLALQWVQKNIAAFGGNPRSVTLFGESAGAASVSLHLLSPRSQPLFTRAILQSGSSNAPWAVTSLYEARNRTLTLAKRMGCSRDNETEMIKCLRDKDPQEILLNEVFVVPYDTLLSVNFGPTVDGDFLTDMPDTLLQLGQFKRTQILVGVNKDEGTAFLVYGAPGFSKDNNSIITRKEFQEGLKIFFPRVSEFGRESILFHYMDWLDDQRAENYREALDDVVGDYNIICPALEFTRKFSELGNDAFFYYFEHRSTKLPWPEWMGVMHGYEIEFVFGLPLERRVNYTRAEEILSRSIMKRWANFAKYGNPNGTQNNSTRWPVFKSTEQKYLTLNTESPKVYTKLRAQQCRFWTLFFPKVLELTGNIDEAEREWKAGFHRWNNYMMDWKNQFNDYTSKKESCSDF
Acetylcholinesterase, sequence (O42275 whole entry): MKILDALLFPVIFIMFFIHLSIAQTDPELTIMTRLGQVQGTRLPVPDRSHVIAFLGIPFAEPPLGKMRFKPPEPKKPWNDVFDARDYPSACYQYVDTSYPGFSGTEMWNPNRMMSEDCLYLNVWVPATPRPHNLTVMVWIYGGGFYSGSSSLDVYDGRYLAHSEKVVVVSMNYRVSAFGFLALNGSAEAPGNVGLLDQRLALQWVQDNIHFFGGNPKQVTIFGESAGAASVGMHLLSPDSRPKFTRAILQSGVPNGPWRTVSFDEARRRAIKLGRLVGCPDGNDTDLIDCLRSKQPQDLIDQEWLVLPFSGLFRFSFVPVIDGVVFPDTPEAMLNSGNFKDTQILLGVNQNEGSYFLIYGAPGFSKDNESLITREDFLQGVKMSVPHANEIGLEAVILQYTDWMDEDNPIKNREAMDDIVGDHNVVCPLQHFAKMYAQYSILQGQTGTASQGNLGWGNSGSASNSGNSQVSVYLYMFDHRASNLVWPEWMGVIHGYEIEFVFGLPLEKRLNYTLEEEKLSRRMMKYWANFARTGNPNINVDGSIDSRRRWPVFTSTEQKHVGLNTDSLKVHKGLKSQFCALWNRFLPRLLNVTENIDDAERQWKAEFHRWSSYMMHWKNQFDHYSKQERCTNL
Acetylcholinesterase (Electrophorus electricus), sequence (O42275 24-633 limits assumed): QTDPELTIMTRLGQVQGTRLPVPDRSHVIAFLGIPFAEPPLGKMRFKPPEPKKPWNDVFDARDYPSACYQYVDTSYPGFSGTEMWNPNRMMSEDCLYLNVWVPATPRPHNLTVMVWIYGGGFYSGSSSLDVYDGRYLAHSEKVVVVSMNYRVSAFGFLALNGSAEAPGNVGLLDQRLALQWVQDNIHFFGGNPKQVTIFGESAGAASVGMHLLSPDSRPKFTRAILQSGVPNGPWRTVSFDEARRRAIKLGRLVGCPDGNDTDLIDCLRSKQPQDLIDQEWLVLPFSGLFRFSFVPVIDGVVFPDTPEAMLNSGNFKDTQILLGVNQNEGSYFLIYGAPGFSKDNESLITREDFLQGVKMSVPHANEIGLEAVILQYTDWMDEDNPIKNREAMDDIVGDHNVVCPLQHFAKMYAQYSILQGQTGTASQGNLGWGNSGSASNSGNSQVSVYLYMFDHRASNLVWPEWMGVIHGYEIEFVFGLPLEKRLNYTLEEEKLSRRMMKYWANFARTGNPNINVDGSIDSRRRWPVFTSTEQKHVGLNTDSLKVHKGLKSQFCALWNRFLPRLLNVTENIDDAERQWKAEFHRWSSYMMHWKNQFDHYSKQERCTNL

As a reminder, the IC50 is the concentration needed to halve the response being measured. A high value points to lower potency. The inhibition is the change of the read-out against control, counted positive when it falls. For the compound `CC(=O)c1ccc(OCCCN2CCN(Cc3ccccc3)CC2)cc1O`, the Activity in series [1] was 0.99 molar ratio; with PC-12 [4], “Dose-dependent effect”; in series [7] it was 1.5 equiv. In addition, the outcome in [2], in [9] and in series [13] was inactive. Moreover, the Ratio IC50 in [3] worked out at 32.7. Also, the viability at 10 µM in the series with PC-12 [5] worked out at 73.3%. Further, in [6], the Papp is 13.3 ×10⁻⁶ cm/s. For the same compound, the IC50 against Acetylcholinesterase amounted to 0.96 µM; against Cholinesterase, 31.4 µM; in series [14], 6.8 µM. Also, in series [8], the inhibition at 10 µM is below 5%. In addition, the outcome in series [10] was Active. Moreover, in the series on PC-12 [11], the viability at 1 µM was found to be 59.6%. The inhibition result in series [12] was “Active”.
